TRPC4 inh: TRPC4 (mouse) channel inhibition; Q9QUQ5; HEK293 TRPC4beta/mu-opioid, DAMGO-evoked Fluo4 calcium flux; active compounds read low; B-score at 10 µM; 300,000 tested, 0.39% active; AID 2247;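 active means B-score over 3 SD under the library average, no early fluorescence shift, positive overall ratio signal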
Target sequence (Q9QUQ5 whole entry, looked up): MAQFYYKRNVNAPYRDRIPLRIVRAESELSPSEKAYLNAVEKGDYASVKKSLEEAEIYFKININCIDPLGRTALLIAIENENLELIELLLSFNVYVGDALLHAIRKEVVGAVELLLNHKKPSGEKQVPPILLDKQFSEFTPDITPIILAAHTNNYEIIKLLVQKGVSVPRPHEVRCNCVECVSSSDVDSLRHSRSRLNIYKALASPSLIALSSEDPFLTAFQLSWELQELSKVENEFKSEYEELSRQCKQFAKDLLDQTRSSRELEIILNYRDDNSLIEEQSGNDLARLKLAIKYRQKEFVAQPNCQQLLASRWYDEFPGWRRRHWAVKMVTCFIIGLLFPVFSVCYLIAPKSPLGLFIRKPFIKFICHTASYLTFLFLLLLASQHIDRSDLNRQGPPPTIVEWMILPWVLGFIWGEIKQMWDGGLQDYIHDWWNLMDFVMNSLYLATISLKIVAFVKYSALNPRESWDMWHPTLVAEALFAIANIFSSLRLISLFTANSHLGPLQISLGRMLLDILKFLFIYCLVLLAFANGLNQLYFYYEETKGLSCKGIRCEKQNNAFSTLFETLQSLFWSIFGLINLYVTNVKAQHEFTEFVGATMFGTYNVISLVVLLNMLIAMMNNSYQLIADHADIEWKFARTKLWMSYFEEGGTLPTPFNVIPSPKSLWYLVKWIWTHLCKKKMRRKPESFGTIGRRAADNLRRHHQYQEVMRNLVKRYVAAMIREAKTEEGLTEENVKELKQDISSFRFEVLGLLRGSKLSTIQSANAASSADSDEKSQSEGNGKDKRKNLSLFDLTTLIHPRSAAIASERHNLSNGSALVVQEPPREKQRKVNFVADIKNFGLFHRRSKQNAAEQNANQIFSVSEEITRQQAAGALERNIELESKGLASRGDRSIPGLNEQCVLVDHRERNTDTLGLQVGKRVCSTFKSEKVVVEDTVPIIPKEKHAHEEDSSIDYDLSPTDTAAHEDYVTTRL
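Assay system: Stable TRPC4beta/mu-opioid receptor HEK293 cells | Reagent: DAMGO in two steps, submaximal then maximal | Compound dosing: Single concentration per test compound | Signal: Fluo4 Ca2+ flux fluorescence | Evaluation: Per-well B score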
TRPC6 inhibitor: blocks the mouse TRPC6 cation channel; HEK293-TRPC6, membrane potential dye, ACh-evoked depolarization; active compounds read low; B-score at 10 µM; 310,000 tested, 1.1% active; AID 2553;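 active means B-score under library mean minus 3 SD, initial fluorescence not abnormally high, positive integrated signal ratio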;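 further: B-score derived from integrated fluorescence ratio over the kinetic read; more negative B-score means stronger inhibition of depolarization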
TRPC4 agonist: activators of mouse TRPC4 channel; HEK293 TRPC4beta/mu-opioid, Fluo4 calcium fluorescence; active compounds read high; Q9QUQ5; AID 2237; 310,000 tested, 0.49% active; B-score at 10 µM;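 active means B-score above 5 SD of library B-scores, and initial fluorescence ratio not above library mean plus 5 SD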;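 further: positive B-score marks a calcium rise read as TRPC4 activation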
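Assay system: HEK293 cells stably co-expressing mouse TRPC4beta and mu-opioid receptor / Timing: Fluo4 dye loading 45 min at room temperature, 110 s recording / Signal: Fluo4 calcium-sensitive dye fluorescence, kinetic, 1 Hz baseline / Read-out: integrated baseline-normalised fluorescence ratio, converted to per-well B score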
TRPC4 potent: TRPC4 (mouse) allosteric potentiation; Q9QUQ5; B-score at 10 µM; HEK293 TRPC4beta/mu-opioid, DAMGO EC20, Fluo-4 Ca2+ flux; active compounds read high; 310,000 tested, 0.42% active; AID 2227;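 active means B-score of calcium response area above 5 SD of library B-scores, with initial fluorescence ratio within 5 SD of library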;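 further: B-score of integrated fluorescence ratio over time as area under calcium response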
TRPC6 activator: activators of mouse TRPC6 channel; 310,000 tested, 0.13% active; HEK293-TRPC6 membrane potential dye fluorescence; active compounds read high; AID 2550; Q61143; B-score at 10 µM;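 active means B-score of the integrated fluorescence ratio above library mean plus 3 SD, and starting fluorescence ratio within library mean plus 5 SD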;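 further: higher score means more depolarization so channel activation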
TRPC4 sel inh 2: second check of whether TRPC6 inhibitors also affect mouse TRPC4. shares compounds with TRPC6 inhibitor. HEK293 TRPC4/MOR, membrane potential dye fluorescence; channel activated by saturating DAMGO dose. inhibition, % at 10 µM. 920 tested, 42% active. AID 2776;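 active means compounds whose fluorescence signal differed from control wells by over 3 SD, either direction, in both duplicate plates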
TRPC4 spec: mouse TRPC4 off-target activity of TRPC6 inhibitors; activity change, negative = inhibition, % at 10 µM; HEK293 TRPC4/mu-opioid, membrane potential fluorescence; 920 tested, 61% active; shares compounds with TRPC6 inhibitor;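 active means rise or fall in signal beyond 3 SD of buffer-only wells in both replicate plates, either sign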;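 further: integrated kinetic ratio of fluorescence range over baseline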
HEK293 MPD ctr 2-1: second check of TRPC6 inhibitor effects in parental HEK293 cells; shares compounds with TRPC6 inhibitor; parental HEK293 membrane potential dye fluorescence; maximal acetylcholine challenge after compound addition; signal change vs control, % at 10 µM; 920 tested, 31% active;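 active means membrane potential signal moving either way by over 3 SD of the maximum-effect control, in both duplicate plates, meaning non-specific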
HEK293 MPD ctr-1: checks TRPC6 inhibitor effects in parental HEK293 cells. shares compounds with TRPC6 inhibitor. parental HEK293 membrane potential dye fluorescence. membrane potential signal change, % at 10 µM. 920 tested, 60% active;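 active means membrane potential signal shifting up or down by more than 3 SD of buffer-only wells, on both duplicate plates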
HEK293 MPD ctr-2: checks TRPC6 modulator effects in parental HEK293 cells | membrane potential signal change, % at 10 µM | shares compounds with TRPC6 inhibitor | AID 488924 | 2,400 tested, 51% active | membrane potential dye fluorescence;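 active means membrane potential signal moves up or down beyond 5 SD from buffer-only wells, on both duplicate plates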
HEK293 MPD ctr 2-2: second counter-screen for TRPC6 modulators: effect in parental HEK293 cells | AID 488926 | inhibition, % at 10 µM | shares compounds with TRPC6 inhibitor | membrane potential dye fluorescence; after compound, maximal acetylcholine stimulation | 2,400 tested, 14% active;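 active means membrane potential signal drops by more than 5 SD from the mean control signal, in both duplicate plates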;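 further: plate controls were acetylcholine ECmax control wells for no effect and buffer only wells for full effect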
TRPC4 ctr mod: mouse TRPC4 off-target activity of TRPC6 modulators | HEK293 TRPC4/mu-opioid, membrane potential fluorescence | shares compounds with TRPC6 inhibitor | AID 488927 | 2,400 tested, 69% active | percent change from control (negative = decrease, positive = increase), % at 10 µM;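 active means membrane potential signal moved up or down beyond 5 SD of buffer control wells, in both duplicate plates, actives on both sides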;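 further: plate controls were assay buffer wells for no effect and DAMGO maximal-effect wells for full effect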
TRPC4/MOR inh 2: second check of whether TRPC6 modulators also affect mouse TRPC4 | 2,400 tested, 55% active | AID 488928 | shares compounds with TRPC6 inhibitor | HEK293 TRPC4/mu-opioid, membrane potential dye fluorescence; stimulated with maximal-effect DAMGO | inhibition, % at 10 µM;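 active means drop in membrane potential signal beyond 5 SD of the control wells in both duplicate plates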;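 further: TRPC4 counter screen for TRPC6 hits run under conditions tuned for TRPC6 not TRPC4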
TRPC6 block conf: mouse TRPC6 inhibitor confirmation; shares compounds with TRPC6 inhibitor; HEK293-TRPC6, membrane potential dye, ACh-evoked depolarization; inhibition, % at 10 µM; 3,300 tested, 43% active;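 active means fluorescence ratio falls more than 5 SD below the full-stimulation control mean, in both duplicate runs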;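 further: integrated fluorescence ratio of peak minus minimum over baseline after agonist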
TRPC6 act conf: mouse TRPC6 activator confirmation. shares compounds with TRPC6 inhibitor. HEK293-TRPC6 membrane potential dye fluorescence, FDSS. activation, % at 10 µM. 2,800 tested, 11% active;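 active means ratio signal rise beyond 5 SD above unstimulated control wells' mean, seen in both duplicate runs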;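 further: plate controls were buffer EC0 wells for no effect and acetylcholine ECmax response for full effect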
The depositor's hits bear a star; i = inactive; . = not tested or not shown; + = active, no number; ! = not active in a repeat. This is a sample that favours compounds with a hit; in the whole collection about 2.3% have one here.

SMILES	TRPC4 inh	TRPC6 inhibitor	TRPC4 agonist	TRPC4 potent	TRPC6 activator	HEK293 MPD ctr-2	HEK293 MPD ctr 2-2	TRPC4 ctr mod	TRPC4/MOR inh 2	TRPC6 block conf	TRPC6 act conf	others
OCCCn1c(-c2ccccc2)csc1=Nc1ccccc1	i	-5.8*	i	i	i	382%*	141%*	76%*	i	126%*	.
CCOC(=O)C1CCCN(C(=O)c2cc3c(C)nc4ccccc4c3o2)C1 (configuration not stated)	i	-6.9*	i	i	i	.	.	.	.	61%*	i	TRPC4 sel inh 2=i;TRPC4 spec=4.0%*;HEK293 MPD ctr 2-1=i;HEK293 MPD ctr-1=3.1%*
O=C(NC(=S)NNC(=O)c1ccc(Cl)cc1Cl)c1cccnc1	i	i	i	i	i	.	.	.	.	.	.
CCN(CC)CCNC(=O)COc1ccc(OC)cc1	i	i	i	i	i	.	.	.	.	.	.
COC(=O)c1ccc2c(c1)C(C)(C)C(/C=C/c1ccccc1O)=[N+]2C	i	-10*	i	i	i	410%*	199%*	-208%*	99%*	106%*	i
CCc1cc2c(COC(=O)c3cccc(NS(C)(=O)=O)c3)cc(=O)oc2cc1O	i	i	i	i	i	.	.	.	.	.	.
CCOc1ccc(CNCCNC(=O)c2nonc2N)cc1	i	i	i	i	i	.	.	.	.	.	.
CCOc1cc(/C=C/C(=O)c2ccc(OC)c(CN3CCOCC3)c2)cc(Br)c1O	i	i	i	i	20*	184%*	i	26%*	i	i	42%*
O=C(NCC(=O)N1CCN(Cc2ccccc2)CC1)c1ccc(Br)o1	i	i	i	i	i	.	.	.	.	.	.
O=C(NCc1ccc(F)cc1)C1CCCN(C(=O)Nc2ccc(F)cc2)C1 (configuration not stated)	i	i	i	i	i	.	.	.	.	.	.
O=C(N/N=C/c1cccc(Cl)c1)C1CCCC1	i	i	i	i	i	.	.	.	.	.	.
COc1ccc(-n2cnnc2SCC(=O)Nc2cc(S(=O)(=O)N3CCCCC3)ccc2C)cc1	i	-6.1*	i	i	i	i	i	i	i	i	i
CC(N)C12CC3CC(CC(C3)C1)C2 (configuration not stated)	i	-5.4*!	i	i	i	i	i	i	30%*	i	i
Fc1ccc2[nH]c3c(c2c1)CN(C(=S)NCc1ccccc1)CC3	i	-12*	i	i	i	.	.	.	.	127%*	.	TRPC4 sel inh 2=i;TRPC4 spec=-13%*;HEK293 MPD ctr 2-1=i;HEK293 MPD ctr-1=i
CCN(CC)CCOC(=O)c1cccc(Cl)c1	i	i	i	i	i	.	.	.	.	.	.
O=C(NCc1cccnc1)Nc1cccc(Cl)c1	i	i	i	i	i	.	.	.	.	.	.
COc1ccc(CNCc2cccc(C)c2)cc1	i	i	i	i	i	.	.	.	.	.	.
CCn1ccnc1CN(C)C(=O)c1cc(COc2ccccc2SC)on1	i	-7.5*	i	i	i	.	.	.	.	i	.	TRPC4 sel inh 2=i;TRPC4 spec=4.0%*;HEK293 MPD ctr 2-1=i;HEK293 MPD ctr-1=7.0%*
CCc1cc(=O)oc2cc(C)cc(OCC(=O)NC3CCN(Cc4ccccc4)CC3)c12	i	-5.5*	i	i	i	-100%*	i	-26%*	68%*	40%*	i
CC[n+]1c(/C=C/c2ccc(OC)c(OC)c2)ccc2ccccc21	i	-8.1*	i	i	i	-214%*	i	-52%*	40%*	i	i
CC(=O)Nc1ccc2c(c1)ncn2-c1ccc(C)cc1	i	-5.5*	i	i	i	i	i	i	i	i	i
CCOC(=O)c1c(NC(=O)COC(=O)CCOc2ccc(OCC)cc2)sc(C(=O)N(C)C)c1C	i	i	i	61*	13*	279%*	i	165%*	72%*	i	124%*
COc1cccc(Nc2nc(NCCO)c3ccccc3n2)c1	i	-11*	i	i	i	.	.	.	.	90%*	i	TRPC4 sel inh 2=40%*;TRPC4 spec=-22%*;HEK293 MPD ctr 2-1=27%*;HEK293 MPD ctr-1=-237%*
Cc1ccc(-c2nnc(SCC(=O)NNC(=O)COc3ccccc3C)n2C)cc1	i	-6.2*	i	i	i	i	i	i	i	i	i
CCCC(=O)N1CCN(Cc2ccc3c(c2)OCO3)CC1	i	i	i	i	i	.	.	.	.	.	.
Cc1ccc(OCCOC(=O)c2sc(=S)n(C)c2C)cc1	i	i	i	i	i	.	.	.	.	.	.
Cc1ccccc1N1CC(=O)N(c2ccccc2C)CC1=O	i	i	i	i	i	.	.	.	.	.	.
Cc1ccc(C(C)C)c(Oc2cnccn2)c1	i	i	i	i	i	.	.	.	.	.	.
